TPT1 inhibitor = Candida albicans TPT1 enzyme inhibitors, primary screen, biochemical, fluorescence polarization; inhibition, % at 5 µM; 300,000 tested, 0.81% active; tRNA 2'-phosphotransferase TPT1 (Candida albicans SC5314); recombinant caTPT1, FP RNA substrate dephosphorylation;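 active = inhibition above the mean of all tested compounds plus 3 SD, set per screening campaign, cut at about 24% in these data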
IDE cell activ = human IDE activators in live cells, primary screen, fluorescence polarization, HEK cells, FAbeta-B substrate. FAbeta-B cleavage; 0% vehicle, 100% cell-free pure enzyme wells. Insulin-degrading enzyme (Homo sapiens), P14735. AID 493087, 2011. 340,000 tested, 0.073% active. activation, % at 5.96 µM;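 active = activation above the mean of all tested compounds plus 3 SD, set per screening campaign, cut at about 17% in these data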
IDE cell inh = human IDE inhibitors in live cells, primary screen, fluorescence polarization, HEK cells, FAbetaB substrate; Insulin-degrading enzyme (Homo sapiens), P14735; FAbetaB cleavage; inhibition, % at 5.59 µM; 320,000 tested, 0.41% active; AID 434962, 2010;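 active = percent inhibition above the average of all tested compounds plus 3 SD, set per screening campaign, cut at about 16% in these data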;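 note: IDE supplied by intact live HEK cells; FP after avidin binding of uncleaved biotin substrate so inhibition keeps polarization high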
procasp3 activ = activators of human procaspase-3 D3A mutant, primary screen, biochemical, absorbance, PC-3 D3A mutant, single concentration. recombinant procaspase-3 D3A, Ac-DEVD-pNA absorbance 405 nm. 330,000 tested, 0.11% active. activation, % at 8.5 µM;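 active = activation above the mean of all tested compounds plus 3 SD, cut at about 21% in these data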
Target sequence (P42574 whole entry D9A/D28A/D175A): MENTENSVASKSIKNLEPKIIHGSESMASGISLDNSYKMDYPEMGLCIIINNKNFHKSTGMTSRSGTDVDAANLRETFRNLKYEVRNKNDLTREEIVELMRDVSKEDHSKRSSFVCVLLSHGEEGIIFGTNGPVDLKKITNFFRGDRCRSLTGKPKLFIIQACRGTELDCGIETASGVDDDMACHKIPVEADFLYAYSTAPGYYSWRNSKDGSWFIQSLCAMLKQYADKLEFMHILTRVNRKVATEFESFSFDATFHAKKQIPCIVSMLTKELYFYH
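Assay system: Procaspase-3 D3A mutant, all three cleavage aspartates alanine. Buffer or medium: Zinc-free HEPES saline buffer with Triton X-100. Times: 1 h compound preincubation, 2 h substrate hydrolysis at 25 °C. Measured by: 405 nm absorbance of p-nitroaniline, reads at 0 and 120 min. Read-out basis: percent activation relative to control range. Replicates: singlicate.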
procasp7 counter = procaspase-7 activators, primary screen, counter-screen for procaspase-3 activator project, biochemical, absorbance, HTS, human; Caspase-7 (Homo sapiens), P55210; recombinant procaspase-7, Ac-DEVD-pNA absorbance 405 nm; D23A/D198A/D206A triple mutant, cannot self-cleave; scale: DMSO 0, 5 µM enzyme 100; activation, % at 8.5 µM; 330,000 tested, 0.093% active; AID 463210, 2010;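 active = percent activation above the screen-wide mean plus 3 SD, cut at about 25% in these data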
Target sequence (P55210 whole entry D23A/D198A/D206A): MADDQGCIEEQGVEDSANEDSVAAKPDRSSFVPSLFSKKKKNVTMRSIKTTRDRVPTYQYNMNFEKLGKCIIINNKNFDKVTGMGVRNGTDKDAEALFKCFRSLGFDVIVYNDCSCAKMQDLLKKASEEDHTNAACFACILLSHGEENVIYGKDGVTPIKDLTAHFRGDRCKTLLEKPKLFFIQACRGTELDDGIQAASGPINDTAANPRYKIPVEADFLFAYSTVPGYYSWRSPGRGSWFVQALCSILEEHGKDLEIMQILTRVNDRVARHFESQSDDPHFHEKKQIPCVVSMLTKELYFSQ
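Assay system: Uncleavable procaspase-7 mutant enzyme / Input: 2 µM procaspase-7 mutant as dispensed / Dosing: single nominal 8.5 µM compound dose, 0.8% DMSO final / Timing: 1 h enzyme–compound preincubation and 2 h substrate reaction, both 25 °C / Detection: p-Nitroaniline absorbance at 405 nm, read at 0 and 120 min / Replication: singlicate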
IDE cell inh cf = human IDE inhibitors in live cells, confirmation, fluorescence polarization, HEK cells, FAbetaB substrate; shares compounds with IDE cell inh; FAbetaB cleavage; inhibition, % at 5.59 µM; 1,200 tested, 51% active; AID 435028, 2010;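 active = mean inhibition across triplicate wells above the cutoff set by the earlier primary insulin-degrading enzyme screen, cut at about 16% in these data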
HEK293 tox = cytotoxicity in HEK cells, cytotoxicity control for IDE inhibitor project, cell-based, luminescence; shares compounds with IDE cell inh; HEK293 cytotoxicity, ATP luminescence; inhibition, % at 5.59 µM; 1,200 tested, 28% active; in the data active = inhibition above about 22%
IDE FP artifact = fluorescent or optically active artefacts, dose response, artefact control for IDE inhibitor project, biochemical, fluorescence polarization; FP counterscreen for fluorescent artifacts, IDE probe project; IC50, µM; shares compounds with IDE cell inh; 30 tested, under 10 active; AID 588718, 2011; call rule not given here
A number is an active result; . = inactive; / = not tested or not shown. Shown are actives, neighbours in structure and some others; about 1.2% of the full set was active somewhere.

SMILES	TPT1 inhibitor	IDE cell activ	IDE cell inh	procasp3 activ	procasp7 counter	IDE cell inh cf	HEK293 tox	others
O=C(CN1C(=O)/C(=C\c2ccccc2Cl)Oc2ccccc21)NCc1cccnc1	.	.	.	.	.	/	/
CCOc1ccc(CNS(=O)(=O)c2cc(-c3cc(C)no3)ccc2OC)cc1OC	.	.	.	.	.	/	/
Cc1c(-c2cccc(Cl)c2)nc2ccccc2c1C(=O)OCC(=O)Nc1ccc2c(c1)OCO2	.	.	16.6	.	.	.	22.7
CN1CCN(c2ccc(-c3cccc(NC(=O)COc4ccc(Cl)cc4Cl)c3)nn2)CC1	.	.	.	.	.	/	/
Cc1cccc(C(=O)NCC(c2ccc(F)cc2)N2CCOCC2)c1 (stereo not drawn)	.	.	16.3	.	.	.	.
Clc1cccc(-c2nnc(SCc3nc4ccccc4[nH]3)n2-c2ccccc2)c1	/	/	/	/	/	/	/	IDE FP artifact=.
CN(C)c1ccc(/C=C/C(=O)c2ccc(O)cc2)cc1	/	.	/	/	/	/	/
NC(=O)c1c(NC(=O)c2cccc(N3C(=O)CCC3=O)c2)sc2c1CCCCC2	.	.	.	.	.	/	/
COC1=C/C(=C/c2c(N)n3nc(CC(=O)N4CCCC4)sc3nc2=O)C=CC1=O	.	.	24.4	.	.	126.5	.
Cc1ccc(CCNC(=O)Cc2ccc(NC3=NC4CS(=O)(=O)CC4S3)cc2)cc1 (stereo not drawn)	.	.	17.1	.	.	.	.
O=c1cc(CNc2cc(Cl)ccc2Cl)nc2sccn12	.	.	16.9	.	.	.	.
CS(=O)(=O)c1ccc(NC(=O)c2ccc3c(c2)S(=O)(=O)N=C2CCCCCN23)cc1	.	.	.	.	.	/	/
COc1ccccc1CN(C)C(=O)COC(=O)c1cc(C)oc1C	/	.	/	/	/	/	/
Clc1ccc(/C=C/c2ncc[nH]2)c(Cl)c1	.	.	17.8	.	.	.	.
CC(CC(=O)N1CCc2ccccc21)n1cccn1 (stereo not drawn)	.	.	.	.	.	/	/
Clc1cccc(-c2nnc(SCc3nc4ccccc4[nH]3)n2Cc2ccco2)c1	.	.	70.6	.	.	49.9	.	IDE FP artifact=.
Nc1c(/C=C2/C=CC(=O)C(O)=C2)c(=O)nc2sc(CC(=O)N3CCCC3)nn12	.	.	.	.	.	/	/
O=C(NN=Cc1c(O)ccc2ccccc12)c1ccc2c(c1)OCO2	/	.	30.0	.	.	54.2	111.7
Cc1ccc(S(=O)(=O)Nc2cc(C)c(O)c(Sc3n[nH]c(C)n3)c2)cc1	.	.	.	.	.	/	/
C=CCOC(=O)C1=C(C)NC(=O)NC1/C=C/c1ccccc1OC (stereo not drawn)	.	.	20.8	.	.	.	.
CCOC(=O)C1CCCN(C2=NC(=O)/C(=C/c3ccc(O)c(OC)c3)S2)C1 (stereo not drawn)	.	.	25.0	.	.	75.4	.
COc1cc(/C=C/C(=O)c2ccc(NS(=O)(=O)c3ccc(C)cc3)cc2)cc(OC)c1O	.	.	26.6	.	.	55.9	44.7
CCCCC(O)(CCCC)C(=O)NN(C(=O)c1cccnc1Cl)c1ccccc1	.	.	.	.	.	/	/
COc1ccc(C(=O)/C=C/c2ccccc2)c(OC)c1	.	.	.	.	.	/	/
Cc1sc2ncnc(SCC(=O)NC(=O)c3cccn3C)c2c1C	.	.	19.2	.	.	.	.
SMILES	TPT1 inhibitor	IDE cell activ	IDE cell inh	procasp3 activ	procasp7 counter	IDE cell inh cf	HEK293 tox	others
O=C(NCC(=O)N1CC=C(c2ccccc2)CC1)c1ccc(OC(F)F)cc1	/	.	17.6	.	.	.	55.0
Cc1cccc(C)c1N1CCN(c2cc(Cl)nc(N)n2)CC1	.	.	17.5	.	.	.	.
O=C(COC(=O)C1CCN(C(=O)c2ccc(Cl)cc2)CC1)Nc1ccccc1F	/	.	.	.	.	/	/
Cc1ccc2c(c1)c1ncnc(N3CCOCC3)c1n2C	.	.	17.0	.	.	.	.
COC(=O)c1cccc(-n2sc3ccccc3c2=O)c1	/	.	67.5	.	.	37.3	45.5
N#C/C(=C\c1ccc(O)c(Br)c1)C(=O)N1CCCCC1	.	.	.	.	.	/	/
O=C(Nc1cccc(Cl)c1)c1ccc(=O)[nH]n1	.	.	.	.	.	/	/
CCCCn1c(SCC(=O)N2CCN(c3ccccc3)CC2)nc2ccsc2c1=O	.	.	21.1	.	.	.	.
Cc1ccc(CNC(=O)CC2(CC3=NS(=O)(=O)c4ccccc4N3)CCCC2)cc1	.	.	.	.	.	/	/
CCOC1=C/C(=C/c2c(N)n3nc(CC(=O)N4CCCC4)sc3nc2=O)C=CC1=O	.	.	30.3	.	.	38.6	.
CC(=O)c1cc2c(C)c(C(=O)c3ccccc3)oc2cc1O	.	.	35.5	.	.	87.1	.
CCc1noc(C)c1C(=O)OCC(=O)NC(=O)c1ccccc1	.	.	.	.	.	/	/
Cc1ccc(OCCSc2nnc(-c3ccncc3)n2C)cc1	.	.	35.7	.	.	.	.
Cc1ccncc1CNC(=O)c1ccccc1	/	.	/	/	/	/	/
O=C(NCc1ccccc1)C1CCCN(C(=O)c2ccc(F)cc2)C1 (stereo not drawn)	/	.	/	/	/	/	/
O=C(CN1CCN(S(=O)(=O)c2ccccc2)CC1)NC(=O)NCc1ccco1	.	.	.	.	.	/	/
Nc1c(/C=C2/C=CC(=O)C(O)=C2)c(=O)nc2sc(CC(=O)N3CCCCC3)nn12	.	.	.	.	.	/	/
COC(=O)CCCCC1SCC2NC(=O)NC21 (stereo not drawn)	.	.	.	.	.	/	/
C/C(=C\C(=O)c1c(O)cc(C)oc1=O)N(C)C	.	/	.	.	.	/	/
CCOC(=O)N1CCN(C(=O)CSc2nc3c([nH]c4ccccc43)c(=O)n2CC)CC1	.	.	.	.	.	/	/
C=CCc1cccc(/C=C/c2cc(=O)c3ccccc3[nH]2)c1O	.	.	17.1	.	.	.	.
C/C(=N\Nc1ccccc1[N+](=O)[O-])c1ccc(N2CCOCC2)cc1	.	.	.	.	.	/	/
Nc1ccc(C(=O)N/N=C/c2sc(N3CCOCC3)nc2-c2ccccc2)cc1	.	.	.	.	.	/	/
